ChEMBL document CHEMBL2375304, “Synthesis and anticancer activity of novel 2-pyridyl hexahyrocyclooctathieno[2,3-d]pyrimidine derivatives” (2013)

Tests used:
Format in all cases: functional
PC-3 = experiment: Growth inhibition of human PC3 cells after 48 hrs by Sulforhodamine B assay; conditions: PC-3, 48 h
How it was run: (§1)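 Cells were preincubated 24 h at 37 °C, 5% CO2, and a time-zero plate was TCA-fixed. Five concentrations were made by serial dilution from a DMSO stock (400-fold the top concentration) and incubated 48 h. Adherent cells were fixed with 10% final TCA and suspension cells with 16%. Plates were stained with 0.4% SRB and read at 515 nm. GI50 is the concentration giving 50% reduction in net protein increase versus control.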

TK-10 = experiment: Growth inhibition of human TK10 cells after 48 hrs by Sulforhodamine B assay; conditions: TK-10, 48 h
How it was run: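 Five-concentration stage in the […]-cell-line panel, using 10-fold or ½-log serial dilutions made from a DMSO stock (400-fold). Cells were preincubated 24 h at 37 °C, then drug-exposed 48 h. A time-zero plate was fixed with TCA at dosing, adherent cells were fixed with cold TCA (10% final), and protein was stained with SRB, absorbance 515 nm. GI50 was where [(Ti−Tz)/(C−Tz)]×100 = 50, from the percent growth vs log concentration plot, expressed as log10 GI50.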

CAKI-1 = experiment: Growth inhibition of human CAKI-1 cells after 48 hrs by Sulforhodamine B assay; conditions: CAKI-1, 48 h
How it was run: (§2)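 Five-concentration SRB assay using 10-fold or ½-log serial dilutions from a DMSO stock. Exposure is 48 h at 37 °C in 5% CO2 after 24 h preincubation. TCA fixation is followed by SRB staining and a reading at 515 nm. Percentage growth is computed from time-zero, control and treated absorbances. GI50 is the concentration where [(Ti−Tz)/(C−Tz)]×100 = 50, read from the plot against log concentration.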

OVCAR-3 [1] = experiment: Growth inhibition of human OVCAR3 cells after 48 hrs by Sulforhodamine B assay; conditions: OVCAR-3, 48 h; how it was run: as §1
IGROV-1 [2] = experiment: Growth inhibition of human IGROV1 cells after 48 hrs by Sulforhodamine B assay; conditions: IGROV-1, 48 h; how it was run: as §2
SW-620 = experiment: Growth inhibition of human SW620 cells after 48 hrs by Sulforhodamine B assay; conditions: SW-620, 48 h; how it was run: as §1
HT-29 [3] = experiment: Growth inhibition of human HT-29 cells after 48 hrs by Sulforhodamine B assay; conditions: HT-29, 48 h; how it was run: as §2
KM12 [4] = experiment: Growth inhibition of human KM12 cells after 48 hrs by Sulforhodamine B assay; conditions: KM12, 48 h; how it was run: as §2
COLO 205 = experiment: Growth inhibition of human COLO205 cells after 48 hrs by Sulforhodamine B assay; conditions: COLO 205, 48 h; how it was run: as §2
HOP-62 = experiment: Growth inhibition of human HOP62 cells after 48 hrs by Sulforhodamine B assay; conditions: HOP-62, 48 h; how it was run: as §2
A549 = experiment: Growth inhibition of human A549/ATCC cells after 48 hrs by Sulforhodamine B assay; conditions: A549, 48 h; how it was run: as §2
RPMI-8226 = experiment: Growth inhibition of human RPMI8226 cells after 48 hrs by Sulforhodamine B assay; conditions: RPMI-8226, 48 h; how it was run: as §1
MOLT-4 = experiment: Growth inhibition of human MOLT4 cells after 48 hrs by Sulforhodamine B assay; conditions: MOLT-4, 48 h; how it was run: as §1
HL-60(TB) = experiment: Growth inhibition of human HL-60(TB) cells after 48 hrs by Sulforhodamine B assay; conditions: HL-60, 48 h
How it was run: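 Suspension cells pre-incubated 24 h at 37 °C, 5% CO2 before drug addition, with a time-zero plate fixed then. DMSO stocks diluted in medium with gentamicin to five concentrations (10-fold or ½-log steps); 48 h exposure. Settled cells fixed with TCA (final 16%), stained with SRB, dye dissolved in 10 mM Tris base, read at 515 nm. GI50 solved from [(Ti−Tz)/(C−Tz)]×100 = 50.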

CCRF-CEM = experiment: Growth inhibition of human CCRF-CEM cells after 48 hrs by Sulforhodamine B assay; how it was run: as §2
M14 = experiment: Growth inhibition of human M14 cells at 10^-5 M after 48 hrs by Sulforhodamine B assay relative to control; conditions: M14, 48 h, read-out: GI
How it was run: (§3)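 Single-dose screen at 10⁻⁵ M. Cells are preincubated 24 h at 37 °C in 5% CO2, then exposed to the compound, diluted from a DMSO stock into medium with gentamicin, for 48 h. Adherent cells are fixed with cold TCA (final 10%) and suspension cells with TCA (final 16%). Cells are stained with 0.4% SRB in 1% acetic acid and bound dye is read at 515 nm. Percent growth inhibition is taken against control wells and time-zero plates.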

HT-29 [5] = experiment: Growth inhibition of human HT-29 cells at 10^-5 M after 48 hrs by Sulforhodamine B assay relative to control; conditions: HT-29, 48 h, read-out: GI; how it was run: as §3
KM12 [6] = experiment: Growth inhibition of human KM12 cells at 10^-5 M after 48 hrs by Sulforhodamine B assay relative to control; conditions: KM12, 48 h, read-out: GI; how it was run: as §3
K562 = experiment: Growth inhibition of human K562 cells at 10^-5 M after 48 hrs by Sulforhodamine B assay relative to control; conditions: K562, 48 h, read-out: GI; how it was run: as §3
MDA-MB-468 = experiment: Growth inhibition of human MDA-MB-468 cells at 10^-5 M after 48 hrs by Sulforhodamine B assay relative to control; conditions: MDA-MB-468, 48 h, read-out: GI
How it was run: (§4)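 Single-dose primary screen at 10⁻⁵ M across 49 lines. Cells were plated 24 h beforehand, with a TCA-fixed time-zero plate, then exposed 48 h at 37 °C, 5% CO2. Cells were fixed with cold TCA, stained with SRB and read at 515 nm. Percent growth was calculated against time-zero and untreated-control absorbances.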

BT-549 = experiment: Growth inhibition of human BT549 cells at 10^-5 M after 48 hrs by Sulforhodamine B assay relative to control; conditions: BT-549, 48 h, read-out: GI; how it was run: as §3
DU-145 = experiment: Growth inhibition of human DU145 cells at 10^-5 M after 48 hrs by Sulforhodamine B assay relative to control; conditions: DU-145, 48 h, read-out: GI; how it was run: as §3
SN12C = experiment: Growth inhibition of human SN12C cells at 10^-5 M after 48 hrs by Sulforhodamine B assay relative to control; conditions: read-out: GI; how it was run: as §4
OVCAR-3 [7] = experiment: Growth inhibition of human OVCAR3 cells at 10^-5 M after 48 hrs by Sulforhodamine B assay relative to control; conditions: OVCAR-3, 48 h, read-out: GI; how it was run: as §4
OVCAR-4 = experiment: Growth inhibition of human OVCAR4 cells at 10^-5 M after 48 hrs by Sulforhodamine B assay relative to control; conditions: OVCAR-4, 48 h, read-out: GI; how it was run: as §4
IGROV-1 [8] = experiment: Growth inhibition of human IGROV1 cells at 10^-5 M after 48 hrs by Sulforhodamine B assay relative to control; conditions: IGROV-1, 48 h, read-out: GI; how it was run: as §3
Malme-3M = experiment: Growth inhibition of human MALME-3M cells at 10^-5 M after 48 hrs by Sulforhodamine B assay relative to control; conditions: read-out: GI; how it was run: as §3

In the case of `c1ccc(-c2nc(N3CCOCC3)c3c4c(sc3n2)CCCCCC4)nc1`, the GI50 (PC-3) is reported as 2.69 µM, the GI50 (TK-10) is reported as 9.33 µM and the GI50 (CAKI-1) is reported as 2290 nM. It also gave a GI50 (OVCAR-3 [1]) of 4.57 µM, a GI50 (IGROV-1 [2]) of 3.16 µM and a GI50 (SW-620) of 8.91 µM. For the same compound, the GI50 (HT-29 [3]) was 6.03 µM, the GI50 (KM12 [4]) was 4.27 µM and the GI50 (COLO 205) was 9.33 µM. It also gave a GI50 (HOP-62) of 9.55 µM, a GI50 (A549) of 3.55 µM and a GI50 (RPMI-8226) of 2.14 µM. For the same compound, the GI50 (MOLT-4) was 3.8 µM, the GI50 (HL-60(TB)) was 4.47 µM and the GI50 (CCRF-CEM) was 3.55 µM.
`Clc1nc(-c2ccncc2)nc2sc3c(c12)CCCCCC3` gave an inhibition of growth at 10 µM (M14) of -7.52%, an inhibition of growth at 10 µM (HT-29 [5]) of -1.58% and an inhibition of growth at 10 µM (KM12 [6]) of 0.47%. It also gave an inhibition of growth at 10 µM (K562) of 13.6%, an inhibition of growth at 10 µM (MDA-MB-468) of 39.6% and an inhibition of growth at 10 µM (BT-549) of -2.76%. It also gave an inhibition of growth at 10 µM (DU-145) of 8.02%, an inhibition of growth at 10 µM (SN12C) of 4.53% and an inhibition of growth at 10 µM (OVCAR-3 [7]) of -5.97%. The inhibition of growth at 10 µM (OVCAR-4) was 14.8%, the inhibition of growth at 10 µM (IGROV-1 [8]) was 7.04% and the inhibition of growth at 10 µM (Malme-3M) was 7.42%.
With `NNc1nc(-c2ccccn2)nc2sc3c(c12)CCCCCC3` the GI50 (PC-3) was 3.98 µM, the GI50 (TK-10) was 9.12 µM and the GI50 (CAKI-1) was 575 nM. For the same compound, the GI50 (OVCAR-3 [1]) was 5.37 µM, the GI50 (IGROV-1 [2]) was 4.17 µM and the GI50 (SW-620) was 4.57 µM. The GI50 (HT-29 [3]) was 5.5 µM, the GI50 (KM12 [4]) was 6.46 µM and the GI50 (COLO 205) was 5.13 µM. The GI50 (HOP-62) was 8.51 µM, the GI50 (A549) was 3.16 µM and the GI50 (RPMI-8226) was 3.24 µM. It also gave a GI50 (MOLT-4) of 3.63 µM, a GI50 (HL-60(TB)) of 4.47 µM and a GI50 (CCRF-CEM) of 4.47 µM.
`O=c1[nH]c(-c2ccncc2)nc2sc3c(c12)CCCCCC3` was tested, and the GI50 (PC-3) was > 100 µM, the GI50 (TK-10) was > 100 µM and the GI50 (CAKI-1) was > 100000 nM. For the same compound, the GI50 (OVCAR-3 [1]) was > 100 µM, the GI50 (IGROV-1 [2]) was > 100 µM and the GI50 (SW-620) was > 100 µM. The GI50 (HT-29 [3]) was > 100 µM, the GI50 (KM12 [4]) was > 100 µM and the GI50 (COLO 205) was > 100 µM. The GI50 (HOP-62) was > 100 µM, the GI50 (A549) was > 100 µM and the GI50 (RPMI-8226) was > 100 µM. For the same compound, the GI50 (MOLT-4) was > 100 µM, the GI50 (HL-60(TB)) was > 100 µM and the GI50 (CCRF-CEM) was > 100 µM.
With `Clc1nc(-c2ccccn2)nc2sc3c(c12)CCCCCC3` the inhibition of growth at 10 µM (M14) was 13.2%, the inhibition of growth at 10 µM (HT-29 [5]) was 0.67% and the inhibition of growth at 10 µM (KM12 [6]) was 8.45%. The inhibition of growth at 10 µM (K562) was 20.2%, the inhibition of growth at 10 µM (MDA-MB-468) was 184% and the inhibition of growth at 10 µM (BT-549) was 14.9%. For the same compound, the inhibition of growth at 10 µM (DU-145) was 77.5%, the inhibition of growth at 10 µM (SN12C) was 15.1% and the inhibition of growth at 10 µM (OVCAR-3 [7]) was -7.89%. It also gave an inhibition of growth at 10 µM (OVCAR-4) of 14.3%, an inhibition of growth at 10 µM (IGROV-1 [8]) of 10.2% and an inhibition of growth at 10 µM (Malme-3M) of 5.75%.
In the case of `O=c1[nH]c(-c2ccccn2)nc2sc3c(c12)CCCCCC3`, the GI50 (PC-3) is reported as 4.07 µM, the GI50 (TK-10) is reported as > 100 µM and the GI50 (CAKI-1) is reported as 3310 nM. For the same compound, the GI50 (OVCAR-3 [1]) was 8.51 µM, the GI50 (IGROV-1 [2]) was 3.98 µM and the GI50 (SW-620) was 4.9 µM. For the same compound, the GI50 (HT-29 [3]) was 7.76 µM, the GI50 (KM12 [4]) was 4.07 µM and the GI50 (COLO 205) was 5.89 µM. The GI50 (HOP-62) was 6.31 µM, the GI50 (A549) was 2.57 µM and the GI50 (RPMI-8226) was 3.63 µM. It also gave a GI50 (MOLT-4) of 2.4 µM, a GI50 (HL-60(TB)) of 3.39 µM and a GI50 (CCRF-CEM) of 0.912 µM.
